In the library only some 0.99% were active in any assay of this set; here they are far more common.
LYPLA2 inh: LYPLA2 (human) inhibition in PME1 counter-screen; O95372; recombinant LYPLA2, FP-Rh probe fluorescence polarization; inhibition, % at 5.9 µM; 0.38% of 320,000 active; AID 2177;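 active means inhibition above the screen-wide mean plus 3 SD, limit set per campaign, cut at about 26% in these data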;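 further: 0% = LYPLA2 with DMSO and 100% = wells lacking LYPLA2 enzyme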
Target sequence (O95372 whole entry, looked up): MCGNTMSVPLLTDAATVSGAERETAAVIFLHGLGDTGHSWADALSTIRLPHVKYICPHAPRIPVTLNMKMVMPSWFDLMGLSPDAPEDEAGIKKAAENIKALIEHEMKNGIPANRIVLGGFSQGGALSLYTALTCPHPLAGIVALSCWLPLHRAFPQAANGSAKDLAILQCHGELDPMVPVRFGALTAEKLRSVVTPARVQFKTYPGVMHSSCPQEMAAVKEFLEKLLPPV
Fam108B counter: Fam108B inhibition, counter-screen for RBBP9 inhibitors; recombinant Fam108B, FP-Rh probe fluorescence polarization; inhibition, % at 9.51 µM; 0.33% of 300,000 active;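 active means inhibition above the screen mean inhibition plus 3 SD, computed separately per campaign, cut at about 18% in these data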;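 further: inhibitors lower polarization as less probe binds the enzyme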
LYPLA1 inh: counter-screen for PME1 inhibitors: inhibitors of human LYPLA1; O75608; recombinant LYPLA1, FP-Rh probe fluorescence polarization; 0.16% of 320,000 active; inhibition, % at 5.9 µM;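 active means inhibition above the mean of all tested compounds plus 3 SD, set per campaign, cut at about 14% in these data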;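 further: inhibitors block serine hydrolase probe labeling of LYPLA1 so polarization falls; 0% = enzyme with DMSO and 100% = wells lacking LYPLA1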
Target sequence (O75608 whole entry, looked up): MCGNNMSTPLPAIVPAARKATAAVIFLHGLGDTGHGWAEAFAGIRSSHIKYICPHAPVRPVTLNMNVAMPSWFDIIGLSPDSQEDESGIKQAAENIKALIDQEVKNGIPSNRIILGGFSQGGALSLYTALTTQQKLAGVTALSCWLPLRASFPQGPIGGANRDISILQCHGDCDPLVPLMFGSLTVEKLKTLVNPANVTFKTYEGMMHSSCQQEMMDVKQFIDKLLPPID
PME-1 inh: PME-1 (human) inhibition; Q9Y570; recombinant PME-1, FP-Rh probe fluorescence polarization; inhibition, % at 5.9 µM; 0.53% of 320,000 active; AID 2130;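 active means inhibition above the campaign mean of all compounds plus 3 SD, cut at about 26% in these data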;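 further: competitive labeling of PME-1 active site by serine hydrolase directed probe; 0% = PME-1 with DMSO and 100% = wells lacking PME-1 enzyme; inhibitors block probe labeling so polarization falls and inhibition rises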
RBBP9 inhibitor: inhibitors of human serine hydrolase RBBP9; recombinant RBBP9, FP-Rh probe fluorescence polarization; AID 1515; inhibition, % at 7.94 µM; 0.2% of 220,000 active; O75884;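 active means inhibition above the campaign mean of all tested compounds plus 3 SD, cut at about 14% in these data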;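 further: plate controls were DMSO wells with RBBP9 for no effect and wells lacking RBBP9 protein for full effect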
Target sequence (O75884 whole entry, looked up): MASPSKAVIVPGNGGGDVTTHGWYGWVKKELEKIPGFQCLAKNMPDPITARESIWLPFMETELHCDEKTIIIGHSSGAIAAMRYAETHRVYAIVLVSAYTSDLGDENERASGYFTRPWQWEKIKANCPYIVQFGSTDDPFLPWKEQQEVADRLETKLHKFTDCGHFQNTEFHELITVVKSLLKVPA
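Assay system: recombinant human RBBP9; Reagent: Serine-hydrolase probe FP-Rh, 375 nM pre-mixing; Doses: 7.94 µM single dose, 0.794% DMSO; Incubation: 30 min then 45 min, 25 °C; Detection: fluorescence polarization (mP), excitation 525 nm, emission 598 nm; Evaluation: percent inhibition from mP, scaled between DMSO and no-protein wells.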
LYPLA2 confirm: LYPLA2 (human) inhibition, confirmation counter-screen | 72% of 1,100 active | inhibition, % at 5.9 µM | shares compounds with LYPLA2 inh | recombinant LYPLA2, FP-Rh probe fluorescence polarization | AID 2232;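 active means mean inhibition across replicates above the hit cutoff set in the primary screen, cut at about 26% in these data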;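 further: blocked labeling of the enzyme by serine hydrolase FP-Rh probe lowers polarization; 0% = enzyme with DMSO and 100% = wells lacking LYPLA2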
LYPLA2 ABPP: inhibitors of human LYPLA2 | shares compounds with LYPLA2 inh | rhLYPLA2 in mouse brain proteome, gel ABPP FP-Rh | inhibition, % at 20 µM | 30% of 150 active | AID 652029;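 active means inhibition of LYPLA2 enzyme probe labeling above about 50%, limit read from the data; inactive means inhibition below that limit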;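 further: loss of FP-Rh probe labeling of the LYPLA2 gel band measured as band density; 0% = DMSO only control band and 100% = blank gel background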
Numbers without * were called inactive; / = no result shown.

SMILES	LYPLA2 inh	Fam108B counter	LYPLA1 inh	PME-1 inh	RBBP9 inhibitor	LYPLA2 confirm	others
COc1ccc(N2CCN(C(=O)c3cc(C)on3)CC2)cc1	3	1	3	-10	/	/
CCCCCCC[N+](CC)(CC)CCCCc1ccc(Cl)cc1	35*	4	2	-3	/	30*
Cc1ccc(-n2c(C)cc(C(=O)COc3cccnc3[N+](=O)[O-])c2C)cc1	31*	5	0	-2	4	21
Cc1ccc(Cl)cc1NC(=O)CCCN1C(=O)c2cccnc2C1=O	-1	-1	-1	6	-15	/
COc1cccc(NC(=O)C(=O)N2CCOCC2)c1	-5	-3	-1	-4	-1	/
CC(=O)Nc1ccc(-c2csc(Nc3cccc(C)n3)n2)cc1	/	/	/	/	-4	/
O=[N+]([O-])c1ccc(Oc2ccc(F)cc2)c2ccncc12	57*	-3	1	4	12	54*	LYPLA2 ABPP=12
CC1=C(C#N)C(=O)N(C2CCS(=O)(=O)C2)C(=O)/C1=C\c1ccc(C)o1 (stereo not drawn)	0	8	-1	-1	0	/
CCOC(=O)c1sc(/N=C/N(C)C)nc1C	32*	1	4	2	-3	2
CCc1ccccc1N(CC(=O)NCc1ccco1)C(=O)CCC(=O)Nc1nccs1	0	-1	4	1	/	/
CCCCCCCCCCCCN1[C@@H](CC(=O)O)c2cc(F)ccc2S1(=O)=O	58*	1	10	2	/	58*	LYPLA2 ABPP=35
CCOC(=O)C1Nc2ccc(Br)cc2C2C=CCC12 (stereo not drawn)	-5	12	-6	5	/	/
CN(CC(=O)O/N=C(\N)c1ccc([N+](=O)[O-])cc1)S(=O)(=O)c1ccccc1	29*	2	-1	-4	-4	18
COCCCNC(=O)CCc1c(C)c2cc3c(C)coc3cc2oc1=O	-3	1	-4	1	/	/
O=C(OCC(=O)N1CCc2ccccc21)c1ccccc1[N+](=O)[O-]	49*	/	-3	4	/	56*
Cc1cc(CSc2ccccc2)ccc1NC(=O)c1ccc(C)c([N+](=O)[O-])c1	-3	-4	-2	1	-2	/
COc1ccc(Cc2nnc(NC(=O)C3CC(=O)N(c4ccccc4)C3)s2)cc1OC (stereo not drawn)	-4	1	2	-3	/	/
CCN(CC(=O)NCc1cccs1)C(=O)c1cc(S(=O)(=O)N2CCOCC2)ccc1C	29*	2	-4	4	-3	-2
O=C1c2ccc(Oc3cccc([N+](=O)[O-])c3)cc2C(=O)N1c1ccccn1	16	-3	0	-1	-5	/
CCCCCCCCCCCCN1[C@@H](CC(=O)O)c2cc(C(F)(F)F)ccc2S1(=O)=O	61*	-3	11	0	/	60*	LYPLA2 ABPP=16
CCN(CC(=O)NCc1cccs1)c1ccc(S(=O)(=O)N2CCOCC2)cn1	-6	-3	0	3	-1	/
CC1CCCC(C)N1C(=O)COC(=O)CCC1CCCC1 (stereo not drawn)	36*	0	0	7	/	1
CCCOc1ccc(C(=O)NNC(=S)NC(=O)c2ccccc2[N+](=O)[O-])cc1	27*	-5	-1	-5	/	29*
O=C(Nc1ccc(Oc2cccnc2)cc1)C1CCN(Cc2ccc(F)cc2)CC1	-4	-3	-3	-1	/	/
Cc1noc(C)c1C(=O)N1CCCC(N2CCN(c3cccc(C(F)(F)F)c3)CC2)C1 (stereo not drawn)	30*	2	3	6	/	24
SMILES	LYPLA2 inh	Fam108B counter	LYPLA1 inh	PME-1 inh	RBBP9 inhibitor	LYPLA2 confirm	others
Cc1ncc([N+](=O)[O-])n1CC(=O)Nc1ccccc1	32*	-6	-1	-10	-4	38*
CCN(CC)CCCNC(=O)c1sc2ncn(CC(=O)Nc3ccc(C)c(Cl)c3)c(=O)c2c1C	38*	-4	-3	-6	-5	40*
COc1cccc(-c2csc(N3CCN(CC(=O)Nc4ccc5c(c4)OCO5)CC3)n2)c1	5	1	-7	4	-3	/
Cc1ccc(NC(=O)c2cc(S(=O)(=O)N3CCOCC3)cn2C)cc1F	-3	-3	0	3	/	/
COc1ccc(S(=O)(=O)N2CCN(CC(=O)NC3CC3)CC2)cc1	7	2	5	5	/	/
CCOC(=O)N1CCN(S(=O)(=O)c2ccc(F)c(C(=O)Nc3cccc(Cl)c3C)c2)CC1	40*	-3	2	6	-2	41*
Cc1ccc(-n2cc(-c3ccccc3)c3c(N4CCN(C)CC4)ncnc32)cc1	30*	4	6	3	0	20
O=C(NCCC1=CCCCC1)C1CCN(S(=O)(=O)c2ccccc2)CC1	28*	1	0	24	4	0
Cc1cccc(Nc2ccc([N+](=O)[O-])cc2C(=O)O)c1	36*	3	-2	12	-4	43*
O=C(C1CCN(c2ncnc3c2nc2n3CCCCC2)CC1)N1CCN(c2cccc(Cl)c2)CC1	34*	6	6	-1	/	26*
CCOC(=O)c1ccc(NC(=O)CC2S/C(=N/N=C3/NC(=O)CS3)NC2=O)cc1 (stereo not drawn)	32*	-2	1	-2	-5	2
CC(=O)Nc1cccc(-c2csc(Nc3ncccn3)n2)c1	/	/	/	/	-11	/
O=C(NNC(=O)c1cncc(Br)c1)c1ccncc1	0	/	-5	-3	/	/
Fc1ccccc1COc1ccc(Br)cc1CNCc1ccncc1	27*	4	-4	6	0	2
CCn1cc(C(=O)Nc2cccc(C)c2)c(=O)c2ccc(C)nc21	0	2	-4	3	-2	/
CN(C)CC(O)CN1C(=O)NC(C)(C)C1=O (stereo not drawn)	-2	-1	-3	6	-5	/
COc1cccc(OCC(O)CN2CCN(CCN3C(=O)c4cccc5cccc(c45)C3=O)CC2)c1 (stereo not drawn)	32*	1	3	0	-8	34*
O=c1[nH]cc(I)cc1I	/	/	/	/	-12	/

Source: PubChem (The Scripps Research Institute Molecular Screening Center)
